Results reported in ChEMBL document CHEMBL5724801, “EUbOPEN Chemogenomics Library - Multiplex” (2024).
Values joined by “and” are separate entries in the source; they are usually repeats but may differ in a detail not shown here. Equal values may be shown once.

System: U2OS
Assay: Multiplex assay against U2OS
Type: toxicity, cell-based
Conditions: human
How it was run: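 Tubulin, mitochondrial-mass and membrane-permeability phenotypes are per cents of healthy-nucleus cells. Cells were gated by CellPathfinder machine learning into Hoechst high-intensity objects or normal cells, normal cells into healthy, pyknosed or fragmented nuclei, and pyknosed cells into mitotic or apoptotic. Before that, live cells stained at seeding with Hoechst33342, BioTracker Green Microtubule Cytoskeleton Dye, MitoTracker Red and Annexin V Alexa Fluor 680 were imaged on a CQ1 microscope at 37°C and 5% CO2 after compound addition.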

[1] = 12 h, 1 µM, compound concentration 1 uM
[2] = 12 h, 10 µM, compound concentration 10 uM
[3] = 24 h, 1 µM, compound concentration 1 uM
[4] = 24 h, 10 µM, compound concentration 10 uM
[5] = 48 h, 1 µM, compound concentration 1 uM
[6] = 48 h, 10 µM, compound concentration 10 uM

CCn1c(-c2ccncc2)cc2c1CCNC2=O
Population Apoptotic (%) [1]: 53.12% and 58.33% | Population Fragmented Nuclei (%) [1]: 2.21% and 6.71% | Population Healthy Nuclei (%) [1]: 88.95% and 78.66% | Population Hoechst High Intensity Objects (%) [1]: 0% | Population Membrane Permeable-Phenotype (%) [1]: 0.93% and 4.65% | Population Mitochondria Different-Phenotype (%) [1]: 0.31% and 6.98% | Population Mitotic Cells (%) [1]: 46.88% and 41.67% | Population Normal (%) [1]: 100% | Population Pyknosed Nuclei (%) [1]: 8.84% and 14.63% | Population Tubulin-Different-Phenotype (%) [1]: 1.24% and 3.88% | Total Cell Count [1]: 362 and 164 | Population Apoptotic (%) [2]: 43.94% and 36.59% | Population Fragmented Nuclei (%) [2]: 4.31% and 5.7% | Population Healthy Nuclei (%) [2]: 69.8% and 68.35% | Population Hoechst High Intensity Objects (%) [2]: 0% | Population Membrane Permeable-Phenotype (%) [2]: 3.93% and 8.33% | Population Mitochondria Different-Phenotype (%) [2]: 0% and 6.48% | Population Mitotic Cells (%) [2]: 56.06% and 63.41% | Population Normal (%) [2]: 100% | Population Pyknosed Nuclei (%) [2]: 25.88% and 25.95% | Population Tubulin-Different-Phenotype (%) [2]: 2.25% and 1.85% | Total Cell Count [2]: 255 and 158 | Population Apoptotic (%) [3]: 59.26% and 60% | Population Fragmented Nuclei (%) [3]: 3.6% and 7.14% | Population Healthy Nuclei (%) [3]: 75.58% and 63.1% | Population Hoechst High Intensity Objects (%) [3]: 0% | Population Membrane Permeable-Phenotype (%) [3]: 1.02% and 6.6% | Population Mitochondria Different-Phenotype (%) [3]: 0% and 13.21% | Population Mitotic Cells (%) [3]: 40.74% and 40% | Population Normal (%) [3]: 100% | Population Pyknosed Nuclei (%) [3]: 20.82% and 29.76% | Population Tubulin-Different-Phenotype (%) [3]: 1.02% and 5.66% | Total Cell Count [3]: 389 and 168 | Population Apoptotic (%) [4]: 46.96% and 46.84% | Population Fragmented Nuclei (%) [4]: 11.97% and 16.77% | Population Healthy Nuclei (%) [4]: 43.63% and 34.16% | Population Hoechst High Intensity Objects (%) [4]: 0% | Population Membrane Permeable-Phenotype (%) [4]: 1.77% and 9.09% | Population Mitochondria Different-Phenotype (%) [4]: 0% and 9.09% | Population Mitotic Cells (%) [4]: 53.04% and 53.16% | Population Normal (%) [4]: 100% | Population Pyknosed Nuclei (%) [4]: 44.4% and 49.07% | Population Tubulin-Different-Phenotype (%) [4]: 3.54% and 5.45% | Total Cell Count [4]: 259 and 161 | Population Apoptotic (%) [5]: 67.24% and 64.84% | Population Fragmented Nuclei (%) [5]: 5.9% and 9.91% | Population Healthy Nuclei (%) [5]: 56.11% and 49.1% | Population Hoechst High Intensity Objects (%) [5]: 0% | Population Membrane Permeable-Phenotype (%) [5]: 3.5% and 6.42% | Population Mitochondria Different-Phenotype (%) [5]: 0% and 4.59% | Population Mitotic Cells (%) [5]: 32.76% and 35.16% | Population Normal (%) [5]: 100% | Population Pyknosed Nuclei (%) [5]: 37.99% and 40.99% | Population Tubulin-Different-Phenotype (%) [5]: 7.39% and 6.42% | Total Cell Count [5]: 458 and 222 | Population Apoptotic (%) [6]: 66.29% and 76.67% | Population Fragmented Nuclei (%) [6]: 10.3% and 11.18% | Population Healthy Nuclei (%) [6]: 14.59% and 9.87% | Population Hoechst High Intensity Objects (%) [6]: 0% and 0.65% | Population Mitochondria Different-Phenotype (%) [6]: 0% | Population Mitotic Cells (%) [6]: 33.71% and 23.33% | Population Normal (%) [6]: 100% and 99.35% | Population Pyknosed Nuclei (%) [6]: 75.11% and 78.95% | Population Tubulin-Different-Phenotype (%) [6]: 23.53% and 26.67% | Total Cell Count [6]: 233 and 153

O=C(NCC(=O)N1CC[C@H](N[C@H]2CC[C@@](O)(c3ccc(-c4ncccn4)cn3)CC2)C1)c1cccc(C(F)(F)F)c1 [PF-4136309]
Population Apoptotic (%) [1]: 79% and 93% | Population Fragmented Nuclei (%) [1]: 25% and 13% | Population Healthy Nuclei (%) [1]: 64% and 74% | Population Hoechst High Intensity Objects (%) [1]: 1% and 4% | Population Membrane Permeable-Phenotype (%) [1]: 6% and 11% | Population Mitochondria Different-Phenotype (%) [1]: 3% and 5% | Population Normal (%) [1]: 98% and 95% | Population Pyknosed Nuclei (%) [1]: 9% and 12% | Population Tubulin-Different-Phenotype (%) [1]: 4% and 8% | Total Cell Count [1]: 249 and 138 | Population Apoptotic (%) [2]: 68% and 60% | Population Fragmented Nuclei (%) [2]: 25% and 22% | Population Healthy Nuclei (%) [2]: 62% and 66% | Population Hoechst High Intensity Objects (%) [2]: 4% and 1% | Population Membrane Permeable-Phenotype (%) [2]: 15% and 25% | Population Mitochondria Different-Phenotype (%) [2]: 4% and 10% | Population Mitotic Cells (%) [2]: 31% and 40% | Population Normal (%) [2]: 95% and 98% | Population Pyknosed Nuclei (%) [2]: 12% and 11% | Population Tubulin-Different-Phenotype (%) [2]: 9% and 11% | Total Cell Count [2]: 242 and 90 | Population Apoptotic (%) [3]: 80% and 91% | Population Fragmented Nuclei (%) [3]: 22% and 16% | Population Healthy Nuclei (%) [3]: 69% and 76% | Population Hoechst High Intensity Objects (%) [3]: 1% and 3% | Population Membrane Permeable-Phenotype (%) [3]: 4% and 5% | Population Mitochondria Different-Phenotype (%) [3]: 2% and 4% | Population Mitotic Cells (%) [3]: 20% and 8% | Population Normal (%) [3]: 98% and 96% | Population Pyknosed Nuclei (%) [3]: 8% and 7% | Population Tubulin-Different-Phenotype (%) [3]: 2% | Total Cell Count [3]: 304 and 169 | Population Apoptotic (%) [4]: 83% and 75% | Population Fragmented Nuclei (%) [4]: 23% and 21% | Population Healthy Nuclei (%) [4]: 62% and 70% | Population Hoechst High Intensity Objects (%) [4]: 3% and 0% | Population Membrane Permeable-Phenotype (%) [4]: 10% and 15% | Population Mitochondria Different-Phenotype (%) [4]: 3% and 11% | Population Mitotic Cells (%) [4]: 16% and 25% | Population Normal (%) [4]: 96% and 99% | Population Pyknosed Nuclei (%) [4]: 13% and 7% | Population Tubulin-Different-Phenotype (%) [4]: 3% and 7% | Total Cell Count [4]: 271 and 102 | Population Apoptotic (%) [5]: 87% and 96% | Population Fragmented Nuclei (%) [5]: 14% and 12% | Population Healthy Nuclei (%) [5]: 74% and 75% | Population Hoechst High Intensity Objects (%) [5]: 2% and 3% | Population Membrane Permeable-Phenotype (%) [5]: 4% and 6% | Population Mitochondria Different-Phenotype (%) [5]: 3% | Population Mitotic Cells (%) [5]: 12% and 4% | Population Normal (%) [5]: 97% and 96% | Population Pyknosed Nuclei (%) [5]: 11% | Population Tubulin-Different-Phenotype (%) [5]: 3% and 4% | Total Cell Count [5]: 443 and 224 | Population Apoptotic (%) [6]: 69% and 92% | Population Fragmented Nuclei (%) [6]: 22% and 20% | Population Healthy Nuclei (%) [6]: 61% and 60% | Population Hoechst High Intensity Objects (%) [6]: 4% and 0% | Population Membrane Permeable-Phenotype (%) [6]: 9% and 15% | Population Mitochondria Different-Phenotype (%) [6]: 5% and 8% | Population Normal (%) [6]: 95% and 100% | Population Pyknosed Nuclei (%) [6]: 15% and 18% | Population Tubulin-Different-Phenotype (%) [6]: 4% | Total Cell Count [6]: 360 and 138
